We go through one compound from ChEMBL document CHEMBL3994667, “Small Molecule Lysyl Oxidase-like 2 (LOXL2) Inhibitors: The Identification of an Inhibitor Selective for LOXL2 over LOX” (ACS Med Chem Lett, 2017).

Molecules are shown by their SMILES. Activity calls are given as the source filed them. The calls are words filed in the database; no cut-off is given here.

The target in assay [1] is T1, Lysyl oxidase homolog 2 (Homo sapiens, UniProt Q9Y4K0).
T1 sequence (Q9Y4K0 whole entry): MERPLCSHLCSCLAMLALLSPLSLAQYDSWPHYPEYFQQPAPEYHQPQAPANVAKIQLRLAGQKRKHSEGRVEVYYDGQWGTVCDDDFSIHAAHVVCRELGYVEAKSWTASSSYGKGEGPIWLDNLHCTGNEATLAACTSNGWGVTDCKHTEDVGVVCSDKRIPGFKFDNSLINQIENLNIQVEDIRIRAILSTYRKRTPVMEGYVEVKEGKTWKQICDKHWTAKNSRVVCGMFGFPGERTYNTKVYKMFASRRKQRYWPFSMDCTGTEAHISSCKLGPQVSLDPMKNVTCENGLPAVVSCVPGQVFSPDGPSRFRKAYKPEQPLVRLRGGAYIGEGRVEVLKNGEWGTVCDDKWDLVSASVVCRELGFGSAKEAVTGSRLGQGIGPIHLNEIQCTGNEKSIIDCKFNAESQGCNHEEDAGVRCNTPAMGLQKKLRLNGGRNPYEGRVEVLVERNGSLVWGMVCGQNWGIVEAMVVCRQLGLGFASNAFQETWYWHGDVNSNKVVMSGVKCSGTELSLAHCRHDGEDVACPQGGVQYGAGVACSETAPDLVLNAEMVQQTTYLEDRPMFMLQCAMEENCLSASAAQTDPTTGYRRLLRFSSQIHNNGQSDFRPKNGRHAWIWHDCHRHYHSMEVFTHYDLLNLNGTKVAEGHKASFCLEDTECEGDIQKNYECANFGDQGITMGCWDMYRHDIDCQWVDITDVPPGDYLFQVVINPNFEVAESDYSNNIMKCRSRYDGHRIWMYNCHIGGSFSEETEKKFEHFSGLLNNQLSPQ
The assay can be described thus: Inhibition of full length recombinant human LOXL2 expressed in CHO cells assessed as reduction in H2O2 production using DAP as substrate preincubated for 2 hrs followed by substrate addition measured every 2 minutes for 50 minutes by Amplex red dye based fluorescence assay.

The target of assay [2] is T1, Lysyl oxidase homolog 2. The assay can be described thus: Inhibition of full length recombinant human LOXL2 expressed in CHO cells spiked into human whole blood assessed as reduction in H2O2 production using DAP as substrate preincubated for 2 followed by substrate addition measured every 90 secs for 45 mins by Amplex red dye based fluorescence assay. The class given is cell-based. The procedure, abridged: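 Human recombinant LOXL2 spiked into human whole blood. Oxidative deamination of 1,5-diaminopentane measured as H2O2 with Amplex Red. IC50 expressed as geometric mean x/÷ geometric SD with N.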

For assay [3], the target named is T1, Lysyl oxidase homolog 2. The assay can be described thus: Inhibition of full length recombinant human LOXL2 expressed in CHO cells assessed as reduction in H2O2 production using DAP as substrate preincubated for 2 hrs followed by substrate addition measured every 2 minutes for 50 minutes in presence of BSA by Amplex red dye based fluorescence assay. The procedure, abridged: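 Serum-free concentrated conditioned medium from CHO cells stably expressing human LOXL2, supplemented with BSA. Compounds preincubated for 2 h (the screening preincubation time). Substrate was 1,5-diaminopentane, and the H2O2 formed was detected with Amplex Red. IC50 given as geometric mean x/÷ geometric SD over N determinations.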

In another assay the target is T2, Protein-lysine 6-oxidase (Homo sapiens, UniProt P28300).
T2 sequence (P28300 whole entry): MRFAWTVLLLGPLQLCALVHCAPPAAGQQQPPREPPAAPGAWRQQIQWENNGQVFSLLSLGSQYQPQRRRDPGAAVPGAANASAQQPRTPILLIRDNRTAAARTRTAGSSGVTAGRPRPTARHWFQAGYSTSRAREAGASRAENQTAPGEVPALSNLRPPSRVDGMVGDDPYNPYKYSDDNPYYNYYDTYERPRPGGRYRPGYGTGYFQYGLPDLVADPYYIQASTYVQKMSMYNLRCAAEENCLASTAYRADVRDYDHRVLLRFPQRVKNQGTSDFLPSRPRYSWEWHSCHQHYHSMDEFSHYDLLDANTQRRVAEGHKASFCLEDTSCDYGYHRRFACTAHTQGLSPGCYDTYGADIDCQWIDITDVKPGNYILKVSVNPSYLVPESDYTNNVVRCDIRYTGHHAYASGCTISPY
The experiment in a line: Inhibition of full length recombinant human LOX expressed in HEK cells assessed as reduction in H2O2 production using DAP as substrate preincubated for 2 hrs followed by substrate addition measured every 2 minutes for 50 minutes in presence of BSA by Amplex red dye based fluorescence assay. An outline of the steps: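 Enzyme source: serum-free conditioned media from HEK cells stably expressing human LOX, with BSA added to give measurable activity. Activity is measured as H2O2 from oxidative deamination of 1,5-diaminopentane (DAP), read by Amplex Red. IC50 is given as geometric mean x/÷ geometric standard deviation, with N-values reported.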

Assay [4] deals with T3, Amine oxidase [copper-containing] 3 (Homo sapiens) (UniProt Q16853).
T3 sequence (whole entry): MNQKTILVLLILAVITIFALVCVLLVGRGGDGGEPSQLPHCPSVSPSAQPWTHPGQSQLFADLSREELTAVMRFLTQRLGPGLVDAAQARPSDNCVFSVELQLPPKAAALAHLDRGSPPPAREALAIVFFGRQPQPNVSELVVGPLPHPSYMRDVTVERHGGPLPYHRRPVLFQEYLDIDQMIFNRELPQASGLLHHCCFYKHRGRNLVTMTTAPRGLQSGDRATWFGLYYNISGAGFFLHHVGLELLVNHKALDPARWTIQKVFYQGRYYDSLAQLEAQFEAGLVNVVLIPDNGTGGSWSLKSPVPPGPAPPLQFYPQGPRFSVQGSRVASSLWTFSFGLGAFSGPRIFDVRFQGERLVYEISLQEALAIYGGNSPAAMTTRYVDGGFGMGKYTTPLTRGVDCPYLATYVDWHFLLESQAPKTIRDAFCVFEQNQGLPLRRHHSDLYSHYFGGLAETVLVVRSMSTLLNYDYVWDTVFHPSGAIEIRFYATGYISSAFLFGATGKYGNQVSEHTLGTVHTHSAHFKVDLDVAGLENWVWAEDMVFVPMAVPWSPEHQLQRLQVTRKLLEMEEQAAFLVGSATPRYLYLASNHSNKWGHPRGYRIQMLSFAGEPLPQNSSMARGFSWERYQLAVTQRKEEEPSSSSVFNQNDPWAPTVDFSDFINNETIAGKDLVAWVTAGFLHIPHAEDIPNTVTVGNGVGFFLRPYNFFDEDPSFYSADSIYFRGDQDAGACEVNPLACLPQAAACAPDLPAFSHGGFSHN
The assay can be described thus: Inhibition of SSAO in human plasma at 30 uM using benzylamine as substrate preincubated for 2 hrs followed by substrate addition measured every 30 secs for 15 minutes by Amplex red dye based fluorescence assay.

For the next assay, the target named is Cytochrome P450 2D6 (Homo sapiens, UniProt P10635). The assay can be described thus: Inhibition of CYP2D6 (unknown origin). The assay is classed as ADME.
Chain of Cytochrome P450 2D6 (P10635 whole entry): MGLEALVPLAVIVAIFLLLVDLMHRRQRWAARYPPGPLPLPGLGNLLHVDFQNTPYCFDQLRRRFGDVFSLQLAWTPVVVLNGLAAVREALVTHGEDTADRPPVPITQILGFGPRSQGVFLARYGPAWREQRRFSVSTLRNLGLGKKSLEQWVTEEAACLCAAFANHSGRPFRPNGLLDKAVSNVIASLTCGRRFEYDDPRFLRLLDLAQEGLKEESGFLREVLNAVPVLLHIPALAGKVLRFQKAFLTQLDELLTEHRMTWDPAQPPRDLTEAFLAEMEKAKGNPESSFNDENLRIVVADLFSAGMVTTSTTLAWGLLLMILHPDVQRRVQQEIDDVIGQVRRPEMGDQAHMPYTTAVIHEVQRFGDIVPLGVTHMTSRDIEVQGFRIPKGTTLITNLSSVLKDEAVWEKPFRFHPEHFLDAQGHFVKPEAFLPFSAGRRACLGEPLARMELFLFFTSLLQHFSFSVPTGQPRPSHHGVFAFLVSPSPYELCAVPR

The IC50 is the concentration at which inhibition is half-maximal. As for `NCc1ccnc(Cl)c1`, the IC50 on Lysyl oxidase homolog 2 [1] is 126 nM; on Lysyl oxidase homolog 2 [2], 1450 nM; on Lysyl oxidase homolog 2 [3] it was 190 nM; on Protein-lysine 6-oxidase, 5910 nM; against Cytochrome P450 2D6, over 30000 nM. For the same compound, the inhibition result in assay [4] is “inactive”.
